According to PMC4210426 (The Journal of General Physiology, 2014):
Where “and” joins values, the source holds several entries; their conditions need not be identical. Equal entries are not always repeated. Where two headings read alike, the source gives them in different places.

Columns and labels:
[1] = biological target: T1, Slo1-C430S-A313C channels (Mus musculus, UniProt Q08460, A378C/C495S); settings: 1 mM MTSET, ref Zhou et al., 2011, cited from earlier work
BK channels [2] = experiment: bbTBA block of BK channels; type: cell-based; settings: assuming a zδ of 0.148 e assigned to the forward rate
BK channels [3] = settings: at 100 mV; ref Wilkens and Aldrich, 2006; cited from earlier work
BK channels (mSlo1) [4] = biological target: T2, BK channels (mSlo1) (Mus musculus, UniProt Q08460); type: cell-based
Outline: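 Oocyte inside-out patches at ∼22–25°C. Pipette (mM): 140 K-methanesulfonate, 20 KOH, 10 HEPES, 2 MgCl2, pH 7.0. Cytosolic Ca2+ buffered with 5 mM HEDTA (10 µM) or unbuffered (300 µM). Test compound equilibrated for 4 min at set holding potential/Ca2+ before G-V from brief test steps. Concentration series (at least four) used steps to 160 mV at −70 to 70 mV. Hill and allosteric-scheme fits.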

BK channels (mSlo1) [5] = biological target: T2, BK channels (mSlo1); experiment: NPo measurements at negative potentials in macropatches; type: cell-based
[6] = biological target: BK channel voltage sensors (mSlo1) (Mus musculus, UniProt Q08460); experiment: Gating current measurements in inside-out macropatches; type: cell-based; settings: with 500 nM paxilline, 0 Ca^2+
Outline: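 Inside-out macropatches from oocytes, room temperature (∼22–25°C). Pipette solution (mM): 127 TEA-OH, 125 methanesulfonic acid, 2 MgCl2, 10 HEPES, pH 7.0. Internal solution (mM): 141 NMDG, 135 methanesulfonic acid, 10 HEPES, 5 EGTA, pH 7.0. Voltage commands filtered at 20 kHz. Gating currents filtered at 10 kHz and sampled at 100 kHz. P/5 subtraction of capacitive and leak currents from −80 mV holding.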

BK channels (mSlo1) [7] = biological target: T2, BK channels (mSlo1); experiment: Kinetics of onset of and recovery from paxilline inhibition of BK current; type: cell-based
Outline: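 Oocyte inside-out patches with fast perfusion, room temperature. BK availability monitored by brief steps to 160 mV. Onset came from wash-in of 100 nM test compound at −80 mV, 300 µM Ca2+, fitted with single exponentials. Block rate was measured over 5–2,000 nM at −80 and −100 mV, with step interval cut to 0.2 s at highest concentrations. Recovery followed a switch in equilibration voltage or washout. Kd was derived from kinetic rates.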

[8] = biological target: Slo1-A313C channels (unmodified, MTSET-, MTSEA- or MTSES-modified) (Mus musculus, UniProt Q08460, A378C/C495S); experiment: Paxilline block of Slo1-A313C currents before and after MTS modification; type: cell-based; settings: 100 nM paxilline; for fractional block: 0 mV
BK channels (Slo1) = BK channels (Slo1) (Mus musculus, UniProt Q08460); experiment: Paxilline inhibition of BK current in the presence of bbTBA or 2 M sucrose; type: cell-based
[9] = biological target: T1, Slo1-C430S-A313C channels; experiment: MTSET modification of A313C in closed BK channels, without and with paxilline; type: cell-based; settings: 500 nM paxilline, −80 mV, 0 Ca^2+
Outline: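 Slo1-C430S-A313C channels in oocyte inside-out patches. 1 mM MTSET applied for 120 s at −80 mV holding in 0 Ca2+. Currents recorded with 300 µM Ca2+ before and after modification, with steps up to 200 mV. Separate control G-V sets were collected for modification without and with test compound.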

[10] = cited from earlier work
BK channel G311 mutant = settings: ref Zhou et al., 2010; cited from earlier work
[11] = system: pH-regulated Slo3 K^+ channel; settings: cited from earlier work
CNG channels = settings: ref Fodor et al., 1997a,b; cited from earlier work
[12] = in 100 nM paxilline, 10 µM Ca^2+, holding potential 0 mV
[13] = with 50 nM paxilline, all solutions 10 mM DTT, n = 7 patches

Chain of Slo1-A313C channels (unmodified, MTSET-, MTSEA- or MTSES-modified) (Q08460 whole entry A378C/C495S): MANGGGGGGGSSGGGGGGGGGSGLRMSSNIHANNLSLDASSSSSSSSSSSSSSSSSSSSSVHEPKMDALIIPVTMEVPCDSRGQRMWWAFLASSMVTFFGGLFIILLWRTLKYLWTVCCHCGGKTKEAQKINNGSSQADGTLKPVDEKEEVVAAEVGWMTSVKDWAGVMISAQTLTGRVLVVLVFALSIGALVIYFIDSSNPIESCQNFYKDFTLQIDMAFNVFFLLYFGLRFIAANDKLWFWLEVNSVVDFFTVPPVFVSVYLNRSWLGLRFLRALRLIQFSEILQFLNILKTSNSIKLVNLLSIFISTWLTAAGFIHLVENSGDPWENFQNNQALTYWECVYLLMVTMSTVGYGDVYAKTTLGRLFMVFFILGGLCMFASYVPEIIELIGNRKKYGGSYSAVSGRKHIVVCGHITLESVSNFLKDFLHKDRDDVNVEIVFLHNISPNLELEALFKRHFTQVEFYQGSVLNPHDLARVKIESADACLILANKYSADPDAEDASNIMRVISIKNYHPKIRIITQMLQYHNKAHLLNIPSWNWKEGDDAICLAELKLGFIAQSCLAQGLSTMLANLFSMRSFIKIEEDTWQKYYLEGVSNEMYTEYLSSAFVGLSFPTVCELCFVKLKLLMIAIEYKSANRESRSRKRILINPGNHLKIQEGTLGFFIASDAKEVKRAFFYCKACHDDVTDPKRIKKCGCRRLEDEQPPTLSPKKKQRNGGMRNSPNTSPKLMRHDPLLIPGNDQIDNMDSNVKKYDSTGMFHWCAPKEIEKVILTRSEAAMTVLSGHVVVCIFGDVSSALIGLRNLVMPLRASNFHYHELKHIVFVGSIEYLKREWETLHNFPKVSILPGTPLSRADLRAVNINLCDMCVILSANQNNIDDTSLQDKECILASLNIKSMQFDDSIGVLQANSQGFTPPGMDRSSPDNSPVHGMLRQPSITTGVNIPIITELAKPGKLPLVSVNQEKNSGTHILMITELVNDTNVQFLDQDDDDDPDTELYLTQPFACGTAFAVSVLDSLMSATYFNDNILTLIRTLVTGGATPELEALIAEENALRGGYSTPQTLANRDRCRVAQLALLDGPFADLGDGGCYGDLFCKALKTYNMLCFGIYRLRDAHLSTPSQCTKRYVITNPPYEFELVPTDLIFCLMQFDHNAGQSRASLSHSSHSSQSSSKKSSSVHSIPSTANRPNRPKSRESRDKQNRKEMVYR
T1 sequence (Q08460 whole entry A378C/C495S): as above
T2 sequence (Q08460 whole entry): as the sequence (Q08460 whole entry A378C/C495S) above, with C378A, S495C counted along it
Chain of BK channel voltage sensors (mSlo1) (Q08460 whole entry): as the sequence (Q08460 whole entry A378C/C495S) above, with C378A, S495C counted along it
Chain of BK channels (Slo1) (Q08460 whole entry): as the sequence (Q08460 whole entry A378C/C495S) above, with C378A, S495C counted along it

C[N+](C)(C)CCSS(C)(=O)=O.[Br-] [MTSET, [2-(trimethylammonium)ethyl] MTS bromide]
reduction in maximal conductance ([1]; closed BK channels): > 50%
time constant of modification of A313C of closed BK channels [1]: ~23 s

CCCC[N+](CCCC)(CCCC)Cc1ccc(C(=O)c2ccccc2)cc1 [bbTBA, N-(4-[benzoyl]benzyl)-N,N,N-tributylammonium]
0-voltage forward rate (BK channels [2]): 6.7e+07 M⁻¹ s⁻¹
forward rate of block (BK channels [3]): 1.2e+08 M⁻¹ s⁻¹

CC(C)(O)[C@H]1O[C@H]2CC[C@@]3(C)[C@@](O)(CC[C@H]4Cc5c([nH]c6ccccc56)[C@@]43C)C2=CC1=O [paxilline]
inhibition of current (BK channels (mSlo1) [4]; 10 nM paxilline, 0 mV, 10 µM Ca^2+ (Po <0.02), 4 min): over half
inhibition of current (BK channels (mSlo1) [4]; 100 nM paxilline, 0 mV, 10 µM Ca^2+ (Po <0.02), 4 min): essentially complete inhibition
inhibition of current (BK channels (mSlo1) [4]; 100 nM paxilline, holding potential 80 mV, 300 µM Ca^2+, 1 min of application): almost no inhibition
IC50 (BK channels (mSlo1) [4]; IC50 (Hill fit), equilibration 0 mV, 300 µM Ca^2+ (Po ∼0.65)): 58.4 ± 2.9 nM
IC50 (BK channels (mSlo1) [4]; IC50 (Hill fit), equilibration 40 mV, 300 µM Ca^2+ (Po ∼0.83)): 470 ± 94.9 nM
IC50 (BK channels (mSlo1) [4]; IC50 (Hill fit), equilibration 70 mV, 300 µM Ca^2+ (Po ∼0.89)): 5370 ± 1000 nM
IC50 (BK channels (mSlo1) [4]; IC50 (Hill fit), equilibration −70 mV, 300 µM Ca^2+ (Po ∼0.1)): 11.7 ± 1.9 nM
IC50 (BK channels (mSlo1) [4]; IC50 for paxilline, as maximal Po was approached): ~10000 nM
IC50 (BK channels (mSlo1) [4]; IC50 for paxilline, channels largely closed): ~10 nM
reduction in the C-O equilibrium constant L(0) (BK channels (mSlo1) [4]; binding of one paxilline molecule): > 500 fold
direct inhibition of the open state (BK channels (mSlo1) [4]; concentrations up to 10 µM): not directly inhibited
n (BK channels (mSlo1) [4]; fit of Scheme 1 (Eq. 1) to four equilibration conditions): 1.09 ± 0.11
Vh of G-V curve (BK channels (mSlo1) [4]; [12]): 24.75 ± 0.13 mV
z of G-V curve (BK channels (mSlo1) [4]; [12]): 0.86 ± 0.01 e
affinity for closed conformation relative to open conformation (BK channels (mSlo1) [4]; model-dependent analysis (Scheme 1)): > 500 fold and ~500 fold
difference between closed- and open-state affinity (BK channels (mSlo1) [4]; model-independent analysis of IC50 vs state occupancy, and overall conclusion): ~1,000 fold
Vh of G-V curve (BK channels (mSlo1) [4]; [13]): 21.21 ± 1.85 mV
z of G-V curve (BK channels (mSlo1) [4]; [13]): 0.79 ± 0.07 e
normalized NPo (BK channels (mSlo1) [5]; 100 nM paxilline, −80 mV, 300 µM Ca^2+): < 0.05
IC50 (BK channels (mSlo1) [5]; IC50 for reduction in normalized NPo, −80 mV, Hill fit with n = 1): 5.5 ± 1.1 nM
inhibition at 0.1 µM (BK channels (mSlo1) [5]; read-out: inhibition of BK current (NPo)): > 95%
Hill coefficient n (BK channels (mSlo1) [5]; −80 mV, 10 or 300 µM Ca^2+, Hill fit of normalized NPo): 0.85 ± 0.25
Vh of Qoff [6]: 130.2 ± 9.1 mV
Vh of Qon [6]: 131.4 ± 2.1 mV
z of Qoff [6]: 0.56 ± 0.035 e
z of Qon [6]: 0.54 ± 0.025 e
Kd (BK channels (mSlo1) [7]): 12.9 nM
τon, time constant of onset of inhibition by wash-in (BK channels (mSlo1) [7]; 100 nM paxilline, −80 mV, 300 µM Ca^2+, four patches, mean ± STD): 26.3 ± 6.6 s
time constant of onset of inhibition after change in equilibration condition (BK channels (mSlo1) [7]; constant 100 nM paxilline, 80 to −80 mV, 300 µM Ca^2+, four patches, mean ± STD): 6.85 ± 1.79 s
difference in recovery time constant between 20 and 100 nM paxilline (BK channels (mSlo1) [7]; recovery at 0 mV in the constant presence of paxilline, seven patches): 1.6 fold
rate of inhibition of closed channels (slope of blocking rate vs [paxilline]) (BK channels (mSlo1) [7]; −80 and −100 mV, 300 µM Ca^2+, 5 to 2,000 nM paxilline): 2e+06 M⁻¹ s⁻¹
mean time constant of recovery (BK channels (mSlo1) [7]; −80 mV): 37.0 s
fractional block ([8]; MTSEA-modified Slo1-A313C, 10 µM Ca^2+ (Po ∼0.48)): ~0.5
inhibition relative to unmodified Slo1-A313C ([8]; MTSES-modified Slo1-A313C (Po ∼0.12)): only slightly weaker
fractional block ([8]; MTSET-modified Slo1-A313C, 10 µM Ca^2+ (Po ∼0.9)): < 0.1
block of Slo1-A313C current ([8]; unmodified A313C): strong block
reduction of current (BK channels (Slo1); 100 nM paxilline alone for ∼40 s, 0 mV, 10 µM Ca^2+): ~80%
reduction of the number of channels blocked by paxilline (BK channels (Slo1); 100 nM paxilline applied together with 100 µM bbTBA, 0 mV, 10 µM Ca^2+): ~50%
inhibition of BK current (BK channels (Slo1); 100 nM paxilline with 2 M sucrose in the cytosolic solution, 300 µM Ca^2+): only a weak inhibition
effect on MTSET modification of A313C in closed channels ([9]; 1 mM MTSET for 120 s): no difference in modification with or without paxilline
inhibition of BK current during MTSET application [9]: completely inhibited
logP [10]: 3.62
effect of G311 mutation on paxilline inhibition (BK channel G311 mutant): totally abolishes paxilline inhibition
sensitivity to paxilline inhibition [11]: resistant

OC[C@H]1O[C@@](CO)(O[C@H]2O[C@H](CO)[C@@H](O)[C@H](O)[C@H]2O)[C@@H](O)[C@@H]1O [sucrose]
Vh of activation (BK channels (Slo1); with 2 M sucrose, 300 µM Ca^2+, tail currents at −120 mV): −12.8 ± 3.3 mV

CCCCNc1ccc(C(=O)OCCN(C)C)cc1 [tetracaine]
affinity for closed channels relative to open channels (CNG channels): ~1,000 fold
